Measurements: ChEMBL document CHEMBL4052637, “Discovery and Characterization of R/S-N-3-Cyanophenyl-N'-(6-tert-butoxycarbonylamino-3,4-dihydro-2,2-dimethyl-2H-1-benzopyran-4-yl)urea, a New Histone Deacetylase Class III Inhibitor Exerting Antiproliferative Activity against Cancer Cell Lines” (J Med Chem, 2017)
pIC50: −log10 of the molar value. Calls of active or inactive are those of the source. No cut-off for these calls is given here.

Legend:
U-373MG ATCC = assay: Antitumor activity against CM-Dil fluorescent dye labeled human U373 cells xenografted in zebrafish embryo at 5 to 10 uM preincubated with tumor for 30 to 36 hrs followed by tumor implantation in zebra fish yolk sac measured after 72 hrs by fluorescence microscopy; format: functional, cell-based
Method in brief: (§1)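 Cells were pretreated in vitro at 5 or 10 μM for 30 or 36 h and labeled with CM-DiI 2 h before injection. Then 100–200 cells were injected into the yolk sac of wild-type zebrafish 48 h post-fertilization, anesthetized in 0.02% tricaine. Embryos were kept 72 h at 28.5 °C in Danieau solution with 0.003% phenylthiourea, and fluorescence was quantified in eight fish per condition.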

[1] = target: T1, NAD-dependent protein deacetylase sirtuin-1 (Homo sapiens) (UniProt Q96EB6); assay: Inhibition of SIRT1 in human U373 cells assessed as increase of histone H4 acetylation at 10 uM after 8 hrs by Western blotting method relative to control; format: cell-based
T1 sequence (whole entry): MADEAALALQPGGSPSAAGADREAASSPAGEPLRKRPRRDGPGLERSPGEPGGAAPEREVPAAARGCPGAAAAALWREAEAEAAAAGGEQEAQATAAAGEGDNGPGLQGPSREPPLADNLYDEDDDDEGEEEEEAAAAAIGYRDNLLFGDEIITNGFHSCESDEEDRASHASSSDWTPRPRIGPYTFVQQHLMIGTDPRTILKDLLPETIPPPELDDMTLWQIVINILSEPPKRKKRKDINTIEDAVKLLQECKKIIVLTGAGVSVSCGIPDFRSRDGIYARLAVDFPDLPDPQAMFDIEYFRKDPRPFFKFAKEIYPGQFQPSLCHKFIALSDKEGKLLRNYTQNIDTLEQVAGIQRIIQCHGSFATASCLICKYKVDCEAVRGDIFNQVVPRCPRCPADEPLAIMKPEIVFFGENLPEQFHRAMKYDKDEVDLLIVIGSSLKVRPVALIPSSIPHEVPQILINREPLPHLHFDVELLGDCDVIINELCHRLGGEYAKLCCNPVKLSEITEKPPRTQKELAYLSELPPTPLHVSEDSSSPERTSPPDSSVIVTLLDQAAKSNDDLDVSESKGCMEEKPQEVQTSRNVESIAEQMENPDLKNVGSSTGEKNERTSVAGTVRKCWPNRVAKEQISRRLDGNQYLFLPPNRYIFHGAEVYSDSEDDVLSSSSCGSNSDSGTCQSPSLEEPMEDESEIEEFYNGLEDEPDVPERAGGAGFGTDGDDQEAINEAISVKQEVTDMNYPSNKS

Homo sapiens = species on record: Homo sapiens; assay: Inhibition of HDAC isolated from human K562 cells at 0.1 to 100 uM using Fluor-de-Lys as substrate after 15 mins by fluorescence assay
[2] = Induction of apoptosis in human U373 cells at 10 uM after 72 hrs by TUNEL method relative to control; format: functional, U-373MG ATCC
KBC1 = assay: Antiproliferative activity against human KBC1 cells overexpressing ABCB1 after 72 hrs by MTT assay; format: functional, cell-based
Method in brief: (§2)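 MTT assay: cells in RPMI 1640 with 10% heat-inactivated FCS at 37 °C and 5% CO2 were seeded 24 h before treatment. They were exposed 72 h to compound at 0.01–100 μM, with DMSO as solvent.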

Hs 683 = assay: Antitumor activity against CM-Dil fluorescent dye labeled human Hs683 cells xenografted in zebrafish embryo at 10 uM preincubated with tumor for 36 hrs followed by tumor implantation in zebra fish yolk sac measured after 72 hrs by fluorescence microscopy; format: functional, cell-based; method in brief: as §1
[3] = target: Histone deacetylase 3 (Homo sapiens) (UniProt O15379); assay: Inhibition of His-tagged recombinant human HDAC3 expressed in baculovirus infected insect cells at 0.1 to 100 uM using Fluor-de-Lys-SIRT1 as substrate after 15 mins by fluorescence assay
Sequence of Histone deacetylase 3 (Homo sapiens) (O15379 whole entry): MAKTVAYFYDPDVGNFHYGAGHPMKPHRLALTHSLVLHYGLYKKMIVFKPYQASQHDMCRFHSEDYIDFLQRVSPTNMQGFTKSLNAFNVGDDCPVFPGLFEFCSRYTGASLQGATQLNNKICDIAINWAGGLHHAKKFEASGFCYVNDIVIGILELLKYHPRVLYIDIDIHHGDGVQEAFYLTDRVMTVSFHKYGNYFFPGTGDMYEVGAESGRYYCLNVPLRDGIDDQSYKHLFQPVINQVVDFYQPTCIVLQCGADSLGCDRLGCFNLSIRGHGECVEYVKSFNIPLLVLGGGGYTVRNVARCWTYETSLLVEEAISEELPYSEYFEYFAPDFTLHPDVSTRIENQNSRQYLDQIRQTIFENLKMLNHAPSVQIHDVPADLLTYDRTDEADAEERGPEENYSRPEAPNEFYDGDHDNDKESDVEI

NCI-H522 = assay: Growth inhibition of human NCI-H522 cells after 48 hrs by SRB assay; format: functional; conditions: NCI-H522, 48 h
EKVX = assay: Growth inhibition of human EKVX cells after 48 hrs by SRB assay; format: functional
[4] = target: T1, NAD-dependent protein deacetylase sirtuin-1 (Homo sapiens); assay: Inhibition of SIRT1 in human U373 cells assessed as increase of histone H4 acetylation at 5 uM after 8 hrs by Western blotting method relative to control; format: cell-based
[5] = target: T2, NAD-dependent protein deacetylase sirtuin-2 (Homo sapiens) (UniProt Q8IXJ6); assay: Inhibition of SIRT2 in human U373 cells assessed as increase of alpha-tubulin acetylation after 8 hrs by Western blotting method; format: cell-based
T2 sequence (whole entry): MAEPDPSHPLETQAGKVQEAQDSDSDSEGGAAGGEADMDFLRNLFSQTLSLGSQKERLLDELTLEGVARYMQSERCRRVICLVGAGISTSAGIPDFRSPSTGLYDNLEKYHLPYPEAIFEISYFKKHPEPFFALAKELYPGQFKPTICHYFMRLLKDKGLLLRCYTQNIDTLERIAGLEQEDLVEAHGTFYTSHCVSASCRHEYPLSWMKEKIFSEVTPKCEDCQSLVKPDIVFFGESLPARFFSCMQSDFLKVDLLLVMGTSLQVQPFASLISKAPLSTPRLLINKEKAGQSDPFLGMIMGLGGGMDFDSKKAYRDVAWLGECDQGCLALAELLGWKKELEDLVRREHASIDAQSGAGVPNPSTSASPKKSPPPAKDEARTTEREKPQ

SF-268 = assay: Growth inhibition of human SF268 cells after 48 hrs by SRB assay; format: functional; conditions: SF-268, 48 h
T98G = assay: Antiproliferative activity against human T98G cells after 72 hrs by MTT assay; format: functional, cell-based; method in brief: as §2
[6] = Selectivity index, ratio of IC50 for mouse astrocytes to IC50 for human U373 cells
UACC-62 = assay: Growth inhibition of human UACC62 cells after 48 hrs by SRB assay; format: functional; conditions: UACC-62, 48 h
COLO 205 = assay: Growth inhibition of human COLO205 cells after 48 hrs by SRB assay; format: functional; conditions: COLO 205, 48 h
SK-MEL-2 = assay: Growth inhibition of human SK-MEL-2 cells after 48 hrs by SRB assay; format: functional; conditions: SK-MEL-2, 48 h
[7] = target: T1, NAD-dependent protein deacetylase sirtuin-1 (Homo sapiens); assay: Inhibition of SIRT1 in human U373 cells assessed as increase of histone H4 acetylation at 2.5 uM after 8 hrs by Western blotting method relative to control; format: cell-based
[8] = target: T2, NAD-dependent protein deacetylase sirtuin-2 (Homo sapiens); assay: Inhibition of SIRT2 in human Hs683 cells assessed as increase of alpha-tubulin acetylation at 10 uM after 8 hrs by Western blotting method relative to control; format: cell-based
[9] = target: Protein deacetylase HDAC6 (Homo sapiens) (UniProt Q9UBN7); assay: Inhibition of His-tagged recombinant human HDAC6 expressed in baculovirus infected insect cells at 0.1 to 100 uM using Fluor-de-Lys-SIRT1 as substrate after 15 mins by fluorescence assay
Sequence of Protein deacetylase HDAC6 (Homo sapiens) (Q9UBN7 whole entry): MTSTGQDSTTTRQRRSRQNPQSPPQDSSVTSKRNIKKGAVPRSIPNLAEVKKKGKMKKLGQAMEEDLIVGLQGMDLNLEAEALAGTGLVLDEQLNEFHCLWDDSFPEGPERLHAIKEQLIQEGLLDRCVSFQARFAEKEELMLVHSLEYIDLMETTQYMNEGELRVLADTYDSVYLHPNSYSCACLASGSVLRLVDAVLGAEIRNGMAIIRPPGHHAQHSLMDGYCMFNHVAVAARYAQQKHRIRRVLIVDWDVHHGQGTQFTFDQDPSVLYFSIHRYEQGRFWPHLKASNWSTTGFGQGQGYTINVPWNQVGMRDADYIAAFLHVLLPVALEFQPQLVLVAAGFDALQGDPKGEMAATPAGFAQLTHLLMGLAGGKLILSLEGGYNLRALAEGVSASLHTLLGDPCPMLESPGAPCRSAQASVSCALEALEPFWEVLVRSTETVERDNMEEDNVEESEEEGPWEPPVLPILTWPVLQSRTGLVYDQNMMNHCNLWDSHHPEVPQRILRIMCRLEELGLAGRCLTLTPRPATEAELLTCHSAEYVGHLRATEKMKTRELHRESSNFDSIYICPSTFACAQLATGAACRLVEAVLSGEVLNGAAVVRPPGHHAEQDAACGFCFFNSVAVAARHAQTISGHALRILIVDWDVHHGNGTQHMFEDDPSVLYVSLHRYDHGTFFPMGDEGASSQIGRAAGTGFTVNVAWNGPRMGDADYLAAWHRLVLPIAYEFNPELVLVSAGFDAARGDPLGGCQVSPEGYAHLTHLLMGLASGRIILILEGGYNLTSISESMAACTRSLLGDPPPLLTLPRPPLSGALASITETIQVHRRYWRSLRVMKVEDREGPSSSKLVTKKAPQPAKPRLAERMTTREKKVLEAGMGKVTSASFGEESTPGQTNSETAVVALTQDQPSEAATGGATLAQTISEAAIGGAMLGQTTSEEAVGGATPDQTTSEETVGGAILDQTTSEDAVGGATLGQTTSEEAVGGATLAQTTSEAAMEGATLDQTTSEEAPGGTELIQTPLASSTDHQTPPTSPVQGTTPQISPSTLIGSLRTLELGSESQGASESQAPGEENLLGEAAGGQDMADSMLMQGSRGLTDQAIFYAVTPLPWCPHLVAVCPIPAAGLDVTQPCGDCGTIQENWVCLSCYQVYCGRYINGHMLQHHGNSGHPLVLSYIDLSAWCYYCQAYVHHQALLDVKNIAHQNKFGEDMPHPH

OVCAR-8 = assay: Growth inhibition of human OVCAR8 cells after 48 hrs by SRB assay; format: functional; conditions: OVCAR-8, 48 h
[10] = target: T1, NAD-dependent protein deacetylase sirtuin-1 (Homo sapiens); assay: Inhibition of SIRT1 in human Hs683 cells assessed as increase of histone H4 acetylation at 5 uM after 8 hrs by Western blotting method relative to control; format: cell-based
A2780 = assay: Antiproliferative activity against human A2780 cells after 72 hrs by MTT assay; format: functional, cell-based; method in brief: as §2

Structure (SMILES): CC(C)(C)OC(=O)Nc1ccc2c(c1)C(NC(=O)Nc1cccc(C#N)c1)CC(C)(C)O2 (stereo not drawn)
- Activity (U-373MG ATCC): Active
- fold change (FC) [1]: 4.1
- inhibition (Homo sapiens): inactive
- Activity [2]: <10%
- Activity (KBC1): Active
- Activity (Hs 683): Active
- inhibition [3]: inactive
- GI50 (NCI-H522): 3.24 µM
- GI50 (EKVX): 0.562 µM
- fold change (FC) [4]: 1.3
- inhibition [5]: Dose-dependent effect
- GI50 (SF-268): 5.01 µM
- pIC50 (T98G): 4.85
- Ratio IC50 [6]: >10
- GI50 (UACC-62): 1 µM
- GI50 (COLO 205): 3.55 µM
- GI50 (SK-MEL-2): 5.37 µM
- fold change (FC) [7]: 1
- fold change (FC) [8]: 1.6
- inhibition [9]: inactive
- GI50 (OVCAR-8): 3.16 µM
- fold change (FC) [10]: 8.3
- Activity (A2780): Active
